ERp5 inh: inhibitors of human ERp5; AID 651711; ERp5 insulin aggregation, absorbance 650 nm, 90 min; inhibition, % at 9.99 µM; 350,000 tested, 0.05% active;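 active = mean replicate inhibition above about 25%, with every replicate also reaching it, limit read from the data, passing the limit was not always enough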
PvdQ acylase: blocks Pseudomonas aeruginosa PvdQ acylase activity. inhibition, % at 10 µM. 340,000 tested, 0.063% active. purified PvdQ acylase, fluorescence plate reader. AID 488965; in the data active = inhibition above about 30%, passing the limit was not always enough;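 note: 0% = vehicle neutral wells and 100% = reference inhibitor wells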
VIM-2 inh: blocks Pseudomonas aeruginosa VIM-2 metallo-beta-lactamase; purified VIM-2, nitrocefin hydrolysis, epi-absorbance fluorescence; inhibition, % at 5.6 µM; 290,000 tested, 0.89% active;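 active = inhibition above the mean of all tested compounds plus 3 SD, cutoff set per screening run, cut at about 7.5% in these data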;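 note: red hydrolysis product quenches plate fluorescence so inhibitors raise well fluorescence; 0% = enzyme with DMSO and 100% = DMSO without enzyme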
PglD DTNB: blocks C. jejuni PglD acetyltransferase activity. purified PglD enzyme, DTNB colorimetric CoA detection. inhibition, % at 12.5 µM. 360,000 tested, 0.098% active. AID 602405; in the data active = inhibition above about 16%, passing the limit was not always enough
PDI turbidity: PDI (human) enzyme inhibition. P07237. PDI insulin aggregation turbidity, A650, 90 min. inhibition, % at 10 µM. 350,000 tested, 0.052% active;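 active = mean inhibition across replicates of 30% or more, whatever share of single replicates reach that level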
Target sequence (P07237 whole entry, looked up): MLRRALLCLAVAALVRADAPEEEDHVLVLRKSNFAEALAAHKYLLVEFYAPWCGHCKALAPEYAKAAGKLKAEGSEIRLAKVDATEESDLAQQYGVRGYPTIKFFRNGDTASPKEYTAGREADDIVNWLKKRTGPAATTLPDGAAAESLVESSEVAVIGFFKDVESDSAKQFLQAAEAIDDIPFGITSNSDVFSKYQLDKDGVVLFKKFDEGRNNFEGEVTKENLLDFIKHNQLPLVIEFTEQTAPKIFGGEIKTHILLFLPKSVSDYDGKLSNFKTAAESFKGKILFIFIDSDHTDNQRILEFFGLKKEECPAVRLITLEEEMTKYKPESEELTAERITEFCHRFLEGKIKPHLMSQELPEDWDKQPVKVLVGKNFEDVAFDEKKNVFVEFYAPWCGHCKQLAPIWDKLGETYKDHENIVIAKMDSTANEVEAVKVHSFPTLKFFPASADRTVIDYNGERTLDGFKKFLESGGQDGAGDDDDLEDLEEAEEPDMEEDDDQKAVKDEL
IMP-1 inh: inhibitors of Pseudomonas aeruginosa IMP-1 metallo-beta-lactamase | purified IMP-1, nitrocefin hydrolysis, epi-absorbance fluorescence | inhibition, % at 5.6 µM | 290,000 tested, 0.45% active | AID 1556;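 active = inhibition above the mean plus 3 SD of all compounds in the same screening run, cut at about 4.5% in these data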;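 note: 0% = IMP-1 with DMSO and 100% = DMSO wells lacking enzyme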
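Material – recombinant IMP-1 enzyme, purified · Amount – IMP-1 0.2 nM before substrate addition · Medium – HEPES buffer pH 7.1 with ZnSO4 and Brij 35 · Timing – 25 °C, 15 min preincubation, 25 min reaction · Measured by – plate fluorescence quenching by hydrolysis product, ex 480/em 530 nm · Read-out – percent enzyme inhibition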
Numbers without * were called inactive. Sampled rows, rich in hits. Any-hit rate of the full collection: about 1%.

How did Nc1ccc(C(=O)NN2C(=O)[C@H](Cl)C2c2ccc(Cl)cc2)cc1 (stereo partly specified) do in these assays?
ERp5 inh: 2.9; PvdQ acylase: -6.5; PDI turbidity: 56.1*

What do the screens show for `COc1ccccc1C1NC(=O)NC(C)=C1C(=O)Nc1cccc(C)c1C` (stereo unspecified)?
ERp5 inh: -6.0; PvdQ acylase: -18.9; VIM-2 inh: -0.3; PglD DTNB: 0.2; PDI turbidity: 0.3; IMP-1 inh: 5.0*

What do the screens show for `O=C(N/N=C/c1ccc(Cl)cc1)c1ccc2c(c1)OCO2`?
ERp5 inh: -1.4; PvdQ acylase: 3.2; VIM-2 inh: 0.1; PglD DTNB: -9.0; PDI turbidity: 2.2; IMP-1 inh: 16.6*

Results for CC(C)C#Cc1ccc2c(c1)O[C@H](CN(C)C(=O)c1ccncc1)[C@@H](C)CN([C@H](C)CO)S2(=O)=O ?
ERp5 inh: 1.6; PglD DTNB: -0.7

How did C[C@@H]1CN([C@@H](C)CO)C(=O)Cc2cc(NC(=O)Nc3ccc(C(F)(F)F)cc3)ccc2O[C@@H]1CN(C)Cc1ccc(Cl)c(Cl)c1 do in these assays?
ERp5 inh: 49.9*; PglD DTNB: 2.1

Results for CCOc1ccccc1NC(=O)CCNS(=O)(=O)c1ccccc1 ?
ERp5 inh: -0.6; PvdQ acylase: -13.6; VIM-2 inh: 0.1; PglD DTNB: 2.5; PDI turbidity: 3.3; IMP-1 inh: 7.3*

How did COc1ccc(Nc2ncnc3ccccc23)c(OC)c1 do in these assays?
PvdQ acylase: 4.2; VIM-2 inh: -5.1; PglD DTNB: 6.4; PDI turbidity: -0.3; IMP-1 inh: -2.5

What do the screens show for `C[C@@H]1CCCCO[C@@H](CN(C)C(=O)CCC(F)(F)F)[C@@H](C)CN([C@@H](C)CO)C(=O)c2cc(NS(=O)(=O)c3ccc(Cl)cc3)ccc2O1`?
ERp5 inh: 70.2*; PglD DTNB: 0.5

Results for CCn1c(C)c(C(C)=O)c(N2CCN(c3ccccc3)CC2)nc1=S ?
PvdQ acylase: -7.4; VIM-2 inh: 2.1; PDI turbidity: -3.1; IMP-1 inh: 6.6*

What do the screens show for `C[C@H]1CN([C@@H](C)CO)C(=O)c2cccc(NS(=O)(=O)c3cccs3)c2O[C@@H]1CN(C)C`?
ERp5 inh: -1.7; PglD DTNB: -2.6

How did CO[C@@H]1CN(C)C(=O)c2ccc(NC(=O)C3CC3)cc2OC[C@@H](C)N(CC2CCCC2)C[C@@H]1C do in these assays?
ERp5 inh: -0.6; PglD DTNB: 0.6

Results for CN1CCN(C(=O)c2ccc3c(=O)n(Cc4ccco4)c(=S)[nH]c3c2)CC1 ?
PvdQ acylase: 6.4; VIM-2 inh: 8.3*; PglD DTNB: 1.3; PDI turbidity: -3.9; IMP-1 inh: -0.7

What do the screens show for `COc1ccc(N=Cc2c(O)c3ccccc3n2C(C)=O)cc1`?
ERp5 inh: inconclusive; PvdQ acylase: 4.3; VIM-2 inh: -2.5; PglD DTNB: 2.2; PDI turbidity: -3.2; IMP-1 inh: -4.0

How did OCCCc1nc2n(n1)C(c1cccs1)C=C(c1ccccc1)N2 (stereo unspecified) do in these assays?
VIM-2 inh: 8.4*; IMP-1 inh: -0.5

Results for CCN(CC)CCNc1nc(SC)nc2sc3c(c12)CCN(C)C3 ?
ERp5 inh: 2.6; PvdQ acylase: -8.4; VIM-2 inh: 10.6*; PglD DTNB: -8.2; PDI turbidity: 3.8; IMP-1 inh: -0.2

What do the screens show for `CC(=O)N1CCOc2ccc(S(=O)(=O)Nc3ccc(Cl)cn3)cc21`?
ERp5 inh: 9.5; PvdQ acylase: 10.4; VIM-2 inh: -1.8; PglD DTNB: -4.0; PDI turbidity: 1.7; IMP-1 inh: 21.8*

How did CCn1c(=O)c(C(C)=O)nc2ccccc21 do in these assays?
PvdQ acylase: -2.7; VIM-2 inh: -0.3; PglD DTNB: -3.0; PDI turbidity: -0.1; IMP-1 inh: 5.9*

How did C#CCOCCOCCOCCNc1nc(N2CCN(C(=O)[C@H](CCC(=O)O)n3cc(C(N)Cc4ccc(O)cc4)nn3)CC2)nc(N2CCN(C(=O)[C@H](CCC(=O)O)n3cc(C(N)[C@H](C)CC)nn3)CC2)n1 (stereo partly specified) do in these assays?
PvdQ acylase: -7.9; VIM-2 inh: -0.5; PglD DTNB: -6.1; PDI turbidity: 3.4; IMP-1 inh: 5.2*

Results for CCN(CC)c1ccc(NC(=O)CCS(=O)(=O)c2ccc(Br)cc2)c(C)c1 ?
ERp5 inh: 2.0; PvdQ acylase: -9.9; VIM-2 inh: -2.2; PglD DTNB: -5.2; PDI turbidity: -2.8; IMP-1 inh: 23.9*

What do the screens show for `C[C@]12CC[C@H]3C(=CCc4cc(O)ccc43)[C@@H]1CCC2=O`?
ERp5 inh: 0.8; PvdQ acylase: -7.3; VIM-2 inh: -2.6; PglD DTNB: 1.8; PDI turbidity: 33.3*; IMP-1 inh: -3.7

What do the screens show for `CO[C@H]1CN(C)C(=O)c2cc(NC(=O)C3CCC3)ccc2OC[C@@H](C)N(Cc2ccncc2)C[C@@H]1C`?
ERp5 inh: 0.7; PglD DTNB: -3.1

Results for Cc1cccc(N(CC(=O)Nc2ccc(F)cc2)S(C)(=O)=O)c1 ?
PvdQ acylase: 12.9; VIM-2 inh: 1.6; PglD DTNB: 3.8; PDI turbidity: -3.7; IMP-1 inh: 2.2

Results for CO[C@H]1CN(C)C(=O)c2ccc(NS(=O)(=O)C3CCCCC3)cc2OC[C@H](C)NC[C@@H]1C ?
ERp5 inh: -4.7

Results for CO[C@@H]1CN(C)C(=O)c2ccc(NS(=O)(=O)c3cccc(F)c3)cc2OC[C@H](C)NC[C@H]1C ?
ERp5 inh: 5.2; PglD DTNB: -0.3

Results for NC(=O)[C@@H]1CCCNc2c(I)cc([N+](=O)[O-])cc2C(=O)N[C@@H](CCCN=C(N)N)C(=O)N[C@@H](CCCN=C(N)N)C(=O)N1 ?
VIM-2 inh: -0.3; IMP-1 inh: 11.6*

Results for O=C(CC(CC(=O)c1ccccc1)C(=O)O)c1ccccc1 ?
PvdQ acylase: 2.7; VIM-2 inh: 8.9*; PglD DTNB: -6.8; PDI turbidity: -9.8; IMP-1 inh: -4.3

How did NC(=O)SC/C(=N\S(=O)(=O)c1ccccc1)Nc1ccccc1 do in these assays?
ERp5 inh: 0.1; PvdQ acylase: -3.9; VIM-2 inh: -2.9; PglD DTNB: 4.8; PDI turbidity: 1.9; IMP-1 inh: -2.6

What do the screens show for `C=CCn1c(=N)c(C(=O)NCCCOC)cc2c(=O)n3cc(C)ccc3nc21`?
ERp5 inh: 1.9; PvdQ acylase: -64.3; VIM-2 inh: 11.4*; PglD DTNB: 0.6; PDI turbidity: -7.4; IMP-1 inh: -5.1

Results for C=CCn1c(-c2ccoc2C)n[nH]c1=S ?
PvdQ acylase: 4.9; VIM-2 inh: -3.8; PglD DTNB: -0.2; PDI turbidity: 4.7; IMP-1 inh: -6.2

Results for O=[N+]([O-])c1cccnc1Sc1ccc(Cl)cc1 ?
ERp5 inh: -0.8; PvdQ acylase: 47.2*; VIM-2 inh: 1.1; PglD DTNB: 12.5; PDI turbidity: -4.1; IMP-1 inh: -3.7

What do the screens show for `Cc1cc(NCCN2CCOCC2)n2nc(C)c(-c3ccc(Cl)cc3)c2n1`?
PvdQ acylase: -9.4; VIM-2 inh: -2.5; PglD DTNB: -3.6; PDI turbidity: -1.0; IMP-1 inh: -4.8

What do the screens show for `O=S(=O)(c1ccccc1)N1CCCCN2[C@H](CO)[C@@H](c3ccc(C#Cc4ccccc4)cc3)[C@H]2C1`?
ERp5 inh: -7.4; PglD DTNB: -0.1

How did COc1ccc(N=Cc2sc(O)c3ccccc23)cc1 do in these assays?
PvdQ acylase: 0.8; VIM-2 inh: 1.9; PglD DTNB: 5.3; PDI turbidity: 1.5; IMP-1 inh: 8.3*
